The species named for series [1] is Mus musculus. Put plainly: Effective dose against Pseudomonas aeruginosa infection in mice. It counts as functional. The essentials: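 B6D2F1 mice made myelosuppressed with cyclophosphamide 200 mg/kg sc on day -4. Compound given iv as Tris salt on day -1. Survival scored over 4 days, groups of 10. ED50 obtained by Probit analysis.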
The species named for series [2] is Mus musculus. Put plainly: Compound was tested for its potency to induce TNF-alpha in murine macrophage cultures in the absence of INF at 1 mg/mL concentration. The class given is functional. The essentials:
(§1)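 Bone marrow cells from B6D2F1 mouse femurs differentiated 8-10 days at 37 °C, 5% CO2 in DMEM with 10% FCS, 5% horse serum and 20% L929 supernatant (CSF-1). Macrophages at 10⁶ cells/mL adhered 3 h, then incubated overnight without IFN-γ. Washed, exposed 4 h to compound in serum-free medium. Supernatant TNF-α measured by cytotoxicity to actinomycin-D-treated L929 cells, as IU/mL.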

Series [3] is filed under the species Mus musculus. The series can be described thus: Compound was tested for its potency to induce TNF-alpha in murine macrophage cultures in the absence of INF at 10 mg/mL concentration. It counts as functional. The essentials:
as §1

Series [4] is filed under the species Mus musculus. Put plainly: Compound was tested for its potency to induce TNF-alpha in murine macrophage cultures in the presence of INF at 10 mg/mL concentration. It counts as functional. The essentials: (§2)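 Macrophages derived from B6D2F1 mouse bone marrow (8-10 days with L929 supernatant as CSF-1 source), plated at 10⁶ cells/mL. Adherent cells primed overnight with 100 units/mL interferon γ, washed, then incubated 4 h with compound in serum-free medium. TNF-α in supernatants determined by cytotoxicity to actinomycin-D-treated L929 cells, as IU/mL.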

Series [5] has as its system Mus musculus. The series can be described thus: Nonspecific resistance against Pseudomonas aeruginosa infection in mice; administration of a single dose (12.5 mg/kg) 1 day prior to infection, group size 10 mice. It counts as functional. The essentials:
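B6D2F1 mice given cyclophosphamide 200 mg/kg s.c. on day -4, then a single i.v. dose of 12.5 mg/kg on day -1 (Tris salts). Survival scored after 4 days of observation. Groups of 10 mice.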

Series [6] is described as follows: The endotoxic potential (LD50) by iv administration and ip administration of galactosamine (400 mg/kg). The conditions noted are these: mouse, in vivo. It counts as ADME, organism-based. An outline of the steps: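 C57BL/6 mice, groups of six. Serial dilutions given i.v. by tail vein (0.2 mL, saline, or isotonic glucose with 1% ethanol) together with galactosamine 400 mg/kg i.p. LD50 calculated by probit analysis from survivors at 1 day.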

Series [7] is filed under the species Mus musculus. Put plainly: Compound was tested for its potency to induce TNF-alpha in murine macrophage cultures in the presence of INF at 1 mg/mL concentration. It counts as functional. An outline of the steps: as §2

Turning to `CCCCCCCCCCCC(O)CC(=O)NC1C(OC(=O)C[C@H](NC(=O)CC(O)CCCCCCCCCCC)C(=O)O)OC(CO)C(O)C1OC(=O)CC(O)CCCCCCCCCCC` (stereo partly drawn), in the series filed under Mus musculus [1], the ED50 is greater than 12.5 mg/kg. Also, the Activity in the series filed under Mus musculus [2] is reported as 0 IU ml-1; in the series filed under Mus musculus [3] it was 446 IU ml-1; in the series listed under Mus musculus [4] it was 899 IU ml-1; in the series listed under Mus musculus [7] it was 25 IU ml-1. In the series on Mus musculus [5], this compound showed an NSR survival rate of 8. The compound further came in with an LD50 in series [6] of 1 mg/kg.
As for `CCCCCCCCCCCC(O)CC(=O)NC1C(OCCCN(CC(=O)O)C(=O)CC(O)CCCCCCCCCCC)OC(CO)C(O)C1O` (stereo not drawn), the Activity in the series filed under Mus musculus [3] and in the series filed under Mus musculus [4] was 0 IU ml-1 throughout. In the series on Mus musculus [5], the NSR survival rate is given as 3. The compound further gave an LD50 in series [6] greater than 5 mg/kg.
`CCCCCCCCCCCC(O)CC(=O)NC1C(OC(=O)CC[C@H](NC(=O)CC(O)CCCCCCCCCCC)C(=O)O)OC(CO)C(O)C1OC(=O)CC(O)CCCCCCCCCCC` (stereo partly drawn) showed an ED50 in the series filed under Mus musculus [1] of 5.7 mg/kg. Also, the Activity in the series filed under Mus musculus [2] was 270 IU ml-1; in the series listed under Mus musculus [3], 576 IU ml-1; in the series filed under Mus musculus [4], 3285 IU ml-1; in the series listed under Mus musculus [7] it was 1511 IU ml-1. For the same compound, in the series with Mus musculus [5], the NSR survival rate was determined as 9. This compound also yielded an LD50 in series [6] of 0.3 mg/kg.
`CCCCCCCCCCCC(O)CC(=O)NC1C(OC(=O)CC[C@@H](NC(=O)CC(O)CCCCCCCCCCC)C(=O)O)OC(CO)C(O)C1NC(=O)CC(O)CCCCCCCCCCC` (stereo partly drawn) came in with an ED50 in the series listed under Mus musculus [1] greater than 25 mg/kg. Also, the Activity amounted to 27 IU ml-1 in the series listed under Mus musculus [2], 464 IU ml-1 in the series listed under Mus musculus [3], 609 IU ml-1 in the series listed under Mus musculus [4] and 151 IU ml-1 in the series listed under Mus musculus [7]. Moreover, in the series on Mus musculus [5], the NSR survival rate was 3. The compound further registered an LD50 in series [6] of 5.1 mg/kg.
The compound `CCCCCCCCCCCC(O)CC(=O)NC1C(OC(=O)CC[C@H](NC(=O)CC(O)CCCCCCCCCCC)C(=O)O)OC(CO)C(O)C1NC(=O)CC(O)CCCCCCCCCCC` (stereo partly drawn) had an ED50 in the series filed under Mus musculus [1] of 1.5 mg/kg. Moreover, the Activity in the series filed under Mus musculus [2] is given as 175 IU ml-1; in the series filed under Mus musculus [3], 1069 IU ml-1; in the series filed under Mus musculus [4] it was 1570 IU ml-1; in the series filed under Mus musculus [7], 294 IU ml-1. This compound also displayed an NSR survival rate with Mus musculus [5] of 8. The LD50 in series [6] is 0.2 mg/kg.
The compound `CCCCCCCCCCCC(O)CC(=O)NC1C(OC(=O)C[C@@H](NC(=O)CC(O)CCCCCCCCCCC)C(=O)O)OC(CO)C(O)C1OC(=O)CC(O)CCCCCCCCCCC` (stereo partly drawn) came in with an ED50 in the series listed under Mus musculus [1] of 3.1 mg/kg. The Activity in the series filed under Mus musculus [2] stood at 218 IU ml-1; in the series listed under Mus musculus [3], 618 IU ml-1; in the series listed under Mus musculus [4], 2768 IU ml-1; in the series filed under Mus musculus [7], 2708 IU ml-1. This compound also showed an NSR survival rate with Mus musculus [5] of 10. Besides, the LD50 in series [6] was less than 0.05 mg/kg.
Regarding `CCCCCCCCCCCC(O)CC(=O)NC1C(OC(=O)CC[C@@H](NC(=O)CC(O)CCCCCCCCCCC)C(=O)O)OC(CO)C(O)C1OC(=O)CC(O)CCCCCCCCCCC` (stereo partly drawn), the 50% effect level in the series filed under Mus musculus [1] (ED50) was put at a dose of 0.3 mg/kg. The Activity is given as 518 IU ml-1 in the series filed under Mus musculus [2], 688 IU ml-1 in the series filed under Mus musculus [3], greater than 2409 IU ml-1 in the series filed under Mus musculus [4] and greater than 2409 IU ml-1 in the series filed under Mus musculus [7]. Further, the NSR survival rate in the series on Mus musculus [5] was 10. For the same compound, in series [6], the LD50 turned out to be 0.04 mg/kg.
The compound `CCCCCCCCCCCC(O)CC(=O)NC1C(OCCCN(CC(=O)O)C(=O)CC(O)CCCCCCCCCCC)OC(CO)C(O)C1OC(=O)CC(O)CCCCCCCCCCC` (stereo not drawn) returned an ED50 in the series listed under Mus musculus [1] of 1.5 mg/kg. Also, the Activity in the series filed under Mus musculus [2] turned out to be 523 IU ml-1; in the series listed under Mus musculus [3], 1498 IU ml-1; in the series filed under Mus musculus [4], 3050 IU ml-1; in the series filed under Mus musculus [7], 920 IU ml-1. In the series with Mus musculus [5], this compound gave an NSR survival rate of 10. The compound further gave an LD50 in series [6] of 0.1 mg/kg.

One may read the ED50 as the dose that gives a 50% effect, or the effect in half of the subjects. Broadly, the LD50 is the dose at which mortality reaches 50%. Read a low LD50 as greater toxicity.

The record behind these values is ChEMBL document CHEMBL1126219, “Acyclic analogues of lipid A: synthesis and biological activities” (J Med Chem, 1992).
